# Screening data as filed in PubChem.
# A selection: hits, their analogues and other compounds. The true share with any hit is near 3.2%.
# CHO parental Ca = counter-screen: ATP calcium response change in parental CHO cells | actives 0.63% (n = 330,000) | AID 463079 | inhibition, % at 5.6 µM | parental CHO-K1, ATP-induced calcium, Fluo-8 fluorescence;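 active means inhibition above that plate's mean sample inhibition plus 3 SD, cut at about 26% in these data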;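 further: 0% = ATP-challenged DMSO wells and 100% = DMSO wells without ATP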
#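 Material: Parental CHO cells | Reagent: ATP | Compound dosing: Single nominal dose of 5.6 µM per compound | Detection: Intracellular calcium via Fluo-8 no-wash fluorescent dye | Read-out: % inhibition of ATP-induced calcium mobilization | Benchmarks: Low control ATP plus DMSO, high control DMSO only | Replicates: Singlicate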
# OX1R antag-1 = antagonists of human orexin 1 receptor (OX1R) | O43613 | OX1R-expressing cells, FRET antagonist read-out | inhibition, % at 6.6 µM | actives 1.8% (n = 330,000) | AID 485270; in the data active means inhibition mostly above about 38%, no sharp cut-off; inactive means mostly below about 40%;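 further: 0% = agonist challenge alone and 100% = reference antagonist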
# TRPML3 ag = agonists of human TRPML3 channel; Q8TDD5; activation, % at 3 µM; HEK293 TRPML3-YFP, Fluo-8 calcium fluorescence; 100% = the carbachol control signal; actives 0.29% (n = 220,000);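 active means activation above its plate's cutoff, the mean activation of the plate's test wells plus 3 SD, cut at about 12% in these data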;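 further: 0% = DMSO only wells and 100% = carbachol wells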
# Target sequence (Q8TDD5 whole entry, looked up): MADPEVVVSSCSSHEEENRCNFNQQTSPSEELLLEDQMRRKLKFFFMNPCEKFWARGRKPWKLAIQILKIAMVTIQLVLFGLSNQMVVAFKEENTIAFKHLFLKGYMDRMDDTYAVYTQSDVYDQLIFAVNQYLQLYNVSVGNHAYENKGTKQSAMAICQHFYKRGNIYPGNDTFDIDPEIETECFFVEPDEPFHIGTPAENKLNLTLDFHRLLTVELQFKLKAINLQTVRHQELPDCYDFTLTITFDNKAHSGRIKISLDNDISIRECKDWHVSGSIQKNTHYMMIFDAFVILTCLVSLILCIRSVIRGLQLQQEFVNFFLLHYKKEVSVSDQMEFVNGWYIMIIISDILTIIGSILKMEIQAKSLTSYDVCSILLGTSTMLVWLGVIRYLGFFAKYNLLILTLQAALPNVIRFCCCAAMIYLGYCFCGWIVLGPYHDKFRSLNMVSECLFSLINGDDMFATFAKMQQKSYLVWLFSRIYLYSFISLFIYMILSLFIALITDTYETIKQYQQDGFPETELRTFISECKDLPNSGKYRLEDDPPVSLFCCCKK
#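 Test system – HEK293 line with stable expression of human TRPML3-YFP channel · Control set – carbachol 87 µM final as high control (100%), DMSO as low control (0%) · Signal – Fluo-8 calcium dye fluorescence, ex 470-495, em 515-575 nm · Incubation – 1-h 37 °C dye load, 5-s basal, 120-s post-compound reads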
# OX1R antag-2 = blocks the human orexin 1 receptor; O43613; CHO/OX1R cells, Fluo-8 calcium fluorescence, orexin A; inhibition, % at 5 µM; actives 0.43% (n = 330,000); AID 434989;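 active means inhibition above its plate's threshold, mean inhibition of all tested compounds on the plate plus 3 SD, cut at about 37% in these data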;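 further: 0% = orexin A challenge wells and 100% = SB-334867-A antagonist wells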
# GPR7 antagonist = human neuropeptides B/W receptor 1 antagonism; P48145; GPR7-expressing cells, fluorescence antagonist assay; inhibition, % at 4.4 µM; actives 1.1% (n = 290,000); AID 1861; in the data active means inhibition above about 16%, passing the limit was not always enough;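 further: cells stimulated with the agonist NPW; 0% = agonist with vehicle and 100% = vehicle without agonist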
# TRPN1 ag = agonists of zebrafish TRPN1 channel; HEK293 zebrafish TRPN1-YFP, Fluo-8 calcium fluorescence; 100% = response to 87 µM carbachol; activation, % at 3 µM; actives 0.18% (n = 220,000);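 active means activation above its plate's cutoff, the mean activation of test wells on that plate plus 3 SD, cut at about 19% in these data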;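 further: 0% = DMSO alone and 100% = 87 µM carbachol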
#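 Material – zebrafish TRPN1-YFP in HEK293 cells · Doses – 3 µM single point · Schedule – dye 1 h 37 °C plus 30 min RT · Signal – Fluo-8 calcium fluorescence, excitation 470-495 nm, emission 515-575 nm · Read-out – % activation versus carbachol response · Control set – carbachol high, DMSO low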
# GPR7 antag cf = confirmation of human GPR7 antagonists; shares compounds with GPR7 antagonist; GPR7-expressing cells, calcium fluorescence antagonist mode; inhibition, % at 4.4 µM; actives 52% (n = 2,400); AID 1952; in the data active means inhibition above about 24%;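 further: stimulated with the GPR7 agonist NPW; 0% = agonist plus vehicle and 100% = vehicle alone without agonist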
# MCHR1 antagonist = MCHR1 (human) antagonism in GPR7 counter-screen; shares compounds with GPR7 antagonist; MCHR1-expressing cells, fluorescence antagonist assay; inhibition, % at 4.4 µM; actives 62% (n = 2,400); AID 2148; in the data active means inhibition above about 22%;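 further: 0% = vehicle with agonist and 100% = vehicle without agonist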
# * marks the source's active call; other numbers are inactive results; . = not tested or not shown; ! = not confirmed by another sample.
SMILES,CHO parental Ca,OX1R antag-1,TRPML3 ag,OX1R antag-2,GPR7 antagonist,TRPN1 ag,GPR7 antag cf,MCHR1 antagonist
O=C1CCC(C(=O)N(Cc2ccco2)C2(C(=O)NC3CCCC3)CCCCC2)N1 (stereo unspecified),-10,1,1,-9,28*,-1,22,17
CC1c2[nH]c3ccccc3c2CCN1S(C)(=O)=O (stereo unspecified),-2,16,0,-18,26*,1,4,6
COc1ccc(C(=O)/C=C/N(C)C)cc1,-7,18,-1,-29,27*,2,-3,-5
Cc1ccc(S(=O)(=O)N(Cc2ccc(F)cc2)Cc2ccco2)cc1,24,20,10,9,32*,-1,30*,58*
COc1cccc(C(C(=O)NCC2CCCO2)N(C(=O)Cn2nnc3ccccc32)c2ccc(NC(C)=O)cc2)c1OC (stereo unspecified),3,8,.,-22,-1,.,.,.
OC(C#CCCN1CCCCC1)(c1ccccc1)c1ccccc1,-16,5,0,-16,22*,-1,-8,6
Cc1ccccc1-n1nnnc1SCC(C)C,-13,17,0,-24,-16,-1,.,.
Cc1cccc2cc(CN(Cc3ccccc3)C(=S)NCCCN(C)C)c(=O)[nH]c12,-14,14,1,-34,53*,6,48*,28*
O=C(COc1ccccc1)N[C@@H]1c2ccccc2CC[C@@H]1O,-7,2,.,5,.,.,.,.
Cc1cc(SCC(=O)NN)c2cc(Br)ccc2n1,-19,21,0,-1,7,-1,.,.
S=C(NCCN1CCCCC1)Nc1ccc(Br)cc1,-17,11,0,-22,38*,-1,9,13
Cc1ccccc1OCC(O)Cn1c(=N)n(CCN2CCOCC2)c2ccccc21 (stereo unspecified),-13,15,0,-33,33*!,0,21,26*
CCOc1ccc([C@@H]2CC=C(C(=O)O)[C@H](c3ccc(Cl)cc3)N2S(=O)(=O)c2ccc(C)cc2)cc1,-2,35,.,-5,.,.,.,.
COc1ccc(C)cc1N1C(=N)/C(=C2/Nc3ccccc3S2)C(c2ccccc2)C1=O (stereo unspecified),33,16,1,15,-5,2,.,.
COc1ccccc1NC(=O)COC(=O)/C=C/c1ccc(OC)c(OC)c1,-28,10,.,-33,.,.,.,.
CCS(=O)(=O)c1nc(S(=O)(=O)c2ccc(C)cc2)c(N2CCC(C)CC2)s1,-10,23,.,4,22*,.,15,49*
COc1ccc(N2C(=O)N3[C@@H]4c5ccccc5OC[C@@H]4[C@@H](c4ccccc4)[C@@]3(C)C2=O)cc1,-11,-1,.,-19,.,.,.,.
COc1ccc(C(=O)CSc2nnc(CN3CCCCC3)n2-c2ccc(Cl)cc2)cc1OC,-8,5,6,-18,17,9,.,.
O=C1C(=O)N(CCN2CCOCC2)C(c2cccnc2)/C1=C(/O)c1ccccc1 (stereo unspecified),17,7,1,-4,1,0,.,.
Clc1ccc(Cn2ncc3c(N4CCCC4)ncnc32)cc1,-15,9,0,-5,25*,0,19,7
Fc1ccc(CNC(=S)Nc2cccc(Cl)c2)cc1,41*,13,6,15,36*,12,14,53*
O=C(c1cc(-c2ccccc2Cl)on1)N1CCCC1,-7,16,.,-25,27*,.,17,7
CCCS(=O)(=O)c1nc(S(=O)(=O)c2ccc(C)cc2)c(N2CCC(C)CC2)s1,-11,8,.,-7,1,.,.,.
O=c1[nH]c(=S)[nH]c2sccc12,-7,8,1,-4,-10,0,.,.
O=C(CNC(=O)c1cccs1)OCC(=O)c1ccccc1,2,9,1,3,5,0,.,.
SMILES,CHO parental Ca,OX1R antag-1,TRPML3 ag,OX1R antag-2,GPR7 antagonist,TRPN1 ag,GPR7 antag cf,MCHR1 antagonist
COCCNC(=O)C(c1cccs1)N(Cc1cccs1)C(=O)Cn1nnc2ccccc21 (stereo unspecified),-26,6,1,-15,3,0,.,.
COc1ccccc1NC(=O)Nc1nc(CC(=O)N2CCN(c3ccccc3OC)CC2)cs1,-8,6,.,-26,.,.,.,.
c1ccc(CCn2nnnc2C(c2cccs2)N2CCN(Cc3ccc4c(c3)OCO4)CC2)cc1 (stereo unspecified),-8,12,1,-24,22*,-1,21,34*
CCn1c(NC(C)=O)c(-c2ccccc2Cl)c(=O)c2ccccc21,-2,14,.,-7,-21,.,.,.
Cc1ccc(OCCn2cc(C(=S)N3CCCC3)c3ccccc32)cc1C,-14,-2,-1,-10,27*,0,29*,68*
COc1ccc(C(=O)c2sc(Nc3cccc(OC)c3)c(C(=O)Nc3cccc(C)c3C)c2N)cc1,60*,1,4,29,79*,6,23,77*
CCN(c1ccccc1)S(=O)(=O)c1cc2c(cc1C)N(C)CCO2,-13,7,.,-35,-11,.,.,.
Cc1ccc(S(=O)(=O)N2CCOCC2)cc1NC(=O)CN1CCC(Cc2ccccc2)CC1,-23,18,0,-23,37*,0,25*,38*
Cn1nnnc1SCCNCc1cc(Cl)ccc1OCc1ccccc1,-12,10,-1,-16,24*,-1,24,44*
CC(=O)N1CCCc2cc(S(=O)(=O)N3CCCC(C(=O)N4CCN(c5ccccc5)CC4)C3)ccc21 (stereo unspecified),8,21,.,7,-7,.,.,.
Cc1cc(C(=O)CN2CCCC(C)C2)c(C)n1-c1ccc(F)cc1 (stereo unspecified),-10,-3,1,-14,-11,1,.,.
Cc1ccc(C)c(CN2CCC(CNC(=O)Nc3ccc(F)c(Cl)c3)CC2)c1,5,-10,.,-17,38*,.,40*,68*
O=C(OCC(=O)N1CCN(c2ccc(F)cc2)CC1)c1cnc2ccccc2n1,-21,8,.,-33,.,.,.,.
CCOC(=O)N1CCN(S(=O)(=O)c2ccc(C(=O)N(CCCN(C)C)c3nc4ccc(CC)cc4s3)cc2)CC1,-21,17,.,-29,28*,.,39*,17
O=C1N[C@@H](c2ccccc2)COC(=O)[C@H](Cc2ccc(F)cc2)CC/C=C/C[C@H]1CC(=O)N(CCO)Cc1ccccc1,-17,4,.,-7,.,.,.,.
COc1ccc(/C=N/Nc2ccc([N+](=O)[O-])cc2)cc1O,7,1,.,4,30*,.,37*,41*
C=CCn1c(SC(C)C(=O)NCc2ccc3c(c2)OCO3)nnc1C1CCCCC1 (stereo unspecified),-17,6,1,-23,26*,-1,32*,29*
